From ChEMBL document CHEMBL1127475, “Novel amidine-containing peptidyl phosphonates as irreversible inhibitors for blood coagulation and related serine proteases” (J Med Chem, 1994) come the findings set out here.

Calls of active or inactive are those of the source. No cut-off for these calls is given here.

In test [1] the target is T1, Coagulation factor XII (Homo sapiens) (UniProt P00748).
T1 sequence (whole entry): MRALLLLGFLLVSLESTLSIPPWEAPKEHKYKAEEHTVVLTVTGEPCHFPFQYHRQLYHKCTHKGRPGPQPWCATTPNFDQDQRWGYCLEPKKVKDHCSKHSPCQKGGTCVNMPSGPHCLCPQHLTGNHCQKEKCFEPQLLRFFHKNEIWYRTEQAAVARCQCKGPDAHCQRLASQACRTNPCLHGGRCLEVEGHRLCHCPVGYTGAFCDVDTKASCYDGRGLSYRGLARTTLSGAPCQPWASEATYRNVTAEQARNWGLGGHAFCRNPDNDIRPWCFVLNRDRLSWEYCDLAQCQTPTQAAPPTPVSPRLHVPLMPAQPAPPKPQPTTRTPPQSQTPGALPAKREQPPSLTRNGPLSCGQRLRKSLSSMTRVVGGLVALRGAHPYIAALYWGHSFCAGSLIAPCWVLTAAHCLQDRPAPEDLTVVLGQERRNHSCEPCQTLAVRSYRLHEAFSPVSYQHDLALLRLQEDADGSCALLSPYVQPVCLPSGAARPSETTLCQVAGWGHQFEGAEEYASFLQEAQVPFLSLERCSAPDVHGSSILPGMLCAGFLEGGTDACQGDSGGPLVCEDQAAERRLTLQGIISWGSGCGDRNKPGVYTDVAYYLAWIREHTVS
Description: (§1) The compound was measured for inhibitory activity against human coagulation factor XII. Summed up: (§2)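 Enzymes (plasma kallikrein and factor XIIa of human origin) at 0.03–2.3 μM were incubated at 25 °C with inhibitor (1.7–420 μM) in 0.1 M Hepes, 0.01 M CaCl2, pH 7.5, 8–12% Me2SO. Timed aliquots were assayed for residual activity with Z-Arg-SBzl (80–90 μM) plus 4,4'-dithiodipyridine, read at 394 nm. Pseudo-first-order kobs came from ln v0/vt vs time; kobs/[I] typically averaged from duplicate or triplicate runs.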

Test [2] addresses Plasma kallikrein (Homo sapiens) (UniProt P03952). As to the kind of experiment: The compound was measured for inhibitory activity against human plasma kallikrein. The test is classed as cell-free. Summed up: as §2
Test [3] concerns the target Prothrombin (Bos taurus) (UniProt P00735). As to the kind of experiment: (§3) The compound was measured for inhibitory activity against bovine thrombin.
The target in test [4] is T2, Serine protease 1 (Bos taurus) (UniProt P00760).
T2 sequence (whole entry): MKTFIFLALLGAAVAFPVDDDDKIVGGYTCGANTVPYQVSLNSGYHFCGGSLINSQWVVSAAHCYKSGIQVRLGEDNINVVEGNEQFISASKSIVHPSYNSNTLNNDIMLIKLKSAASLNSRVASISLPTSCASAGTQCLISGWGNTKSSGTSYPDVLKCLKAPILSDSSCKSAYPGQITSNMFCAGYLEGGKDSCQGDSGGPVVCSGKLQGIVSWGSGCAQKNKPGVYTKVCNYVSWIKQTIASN
Description: The compound was measured for inhibitory activity against bovine trypsin. In short, it runs like this: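 Inactivation by incubation: enzyme (0.03–2.3 μM) with inhibitor (1.7–420 μM) added from Me2SO (8–12% final) in 0.1 M Hepes, 0.01 M CaCl2, pH 7.5, 25 °C. Aliquots withdrawn over time; residual activity read with Z-Phe-Gly-Arg-NA (100–120 μM) at 410 nm. kobs from ln v0/vt vs time; kobs/[I] typically averaged from duplicate or triplicate runs.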

In test [5] the target is Prothrombin (Homo sapiens) (UniProt P00734). As to the kind of experiment: The compound was measured for inhibitory activity against human thrombin. In short, it runs like this:
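Human thrombin (0.03–2.3 μM) was incubated at 25 °C with inhibitor (1.7–420 μM) in 0.1 M Hepes, 0.5 M NaCl, pH 7.5, 8–12% Me2SO. Residual activity in withdrawn aliquots was measured with Z-Arg-SBzl (80–90 μM) and 4,4'-dithiodipyridine at 394 nm. kobs from ln v0/vt vs time; kobs/[I] typically averaged from duplicate or triplicate experiments.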

For test [6], the target named is T3, Coagulation factor XII (Bos taurus) (UniProt P98140).
T3 sequence (whole entry): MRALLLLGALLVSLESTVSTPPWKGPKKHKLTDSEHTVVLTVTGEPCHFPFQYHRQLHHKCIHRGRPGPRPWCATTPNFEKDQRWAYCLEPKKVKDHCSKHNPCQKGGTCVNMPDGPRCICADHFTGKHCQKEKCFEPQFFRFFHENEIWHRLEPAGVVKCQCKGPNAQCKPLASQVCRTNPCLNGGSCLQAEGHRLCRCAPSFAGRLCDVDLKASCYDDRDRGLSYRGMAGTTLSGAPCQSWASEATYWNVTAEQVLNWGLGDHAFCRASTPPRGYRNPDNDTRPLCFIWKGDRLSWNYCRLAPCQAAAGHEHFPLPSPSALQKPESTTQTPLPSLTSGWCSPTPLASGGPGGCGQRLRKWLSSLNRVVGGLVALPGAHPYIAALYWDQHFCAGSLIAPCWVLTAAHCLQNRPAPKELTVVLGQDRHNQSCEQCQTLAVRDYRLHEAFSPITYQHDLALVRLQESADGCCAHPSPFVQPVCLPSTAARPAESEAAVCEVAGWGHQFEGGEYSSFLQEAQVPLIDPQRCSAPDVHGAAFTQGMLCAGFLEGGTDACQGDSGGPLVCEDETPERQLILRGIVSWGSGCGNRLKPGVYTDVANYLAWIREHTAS
Described as §1. In short, it runs like this: as §2

In test [7] the target is Prothrombin (Homo sapiens) (UniProt P00734). Described as §3.
The target is the same in test [8]. Description: The compound was measured for inhibitory activity against human thrombin; NI=No inhibition. Summed up: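 Human thrombin (0.03–2.3 µM) was incubated with inhibitor (1.7–420 µM, added in Me2SO, 8–12% final) in 0.1 M Hepes, 0.5 M NaCl, pH 7.5, at 25 °C. Timed aliquots were assayed for residual activity with Z-Arg-SBzl (80–90 µM) plus 4,4'-dithiodipyridine at 394 nm. Pseudo-first-order kobs came from ln v0/vt vs time, and kobs/[I] was typically averaged over duplicate or triplicate experiments.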

The target in test [9] is T2, Serine protease 1 (Bos taurus). Description: The compound was measured for inhibitory activity against bovine trypsin; NI=No inhibition. In short, it runs like this:
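Irreversible inactivation by incubation: enzyme (0.03–2.3 µM) mixed with inhibitor (1.7–420 µM, added in Me2SO, 8–12% final) in 0.1 M Hepes, 0.01 M CaCl2, pH 7.5, at 25 °C. Aliquots were taken over time and residual activity read with Z-Phe-Gly-Arg-NA (100–120 µM) at 410 nm. kobs came from ln v0/vt vs time, and kobs/[I] from the average of duplicate or triplicate runs.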

Plasma kallikrein (Homo sapiens), sequence (P03952 20-390 limits assumed): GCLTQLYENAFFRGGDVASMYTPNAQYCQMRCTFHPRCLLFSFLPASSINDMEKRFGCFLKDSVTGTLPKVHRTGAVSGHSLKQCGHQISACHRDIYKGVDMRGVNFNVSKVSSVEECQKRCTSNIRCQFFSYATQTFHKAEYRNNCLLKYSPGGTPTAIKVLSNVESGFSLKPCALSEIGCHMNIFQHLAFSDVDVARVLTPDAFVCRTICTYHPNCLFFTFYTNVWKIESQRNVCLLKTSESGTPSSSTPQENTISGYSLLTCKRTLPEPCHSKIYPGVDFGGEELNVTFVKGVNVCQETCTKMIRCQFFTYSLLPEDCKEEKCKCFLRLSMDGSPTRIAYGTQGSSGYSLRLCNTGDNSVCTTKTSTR
Plasma kallikrein (Homo sapiens), sequence (P03952 391-638 limits assumed): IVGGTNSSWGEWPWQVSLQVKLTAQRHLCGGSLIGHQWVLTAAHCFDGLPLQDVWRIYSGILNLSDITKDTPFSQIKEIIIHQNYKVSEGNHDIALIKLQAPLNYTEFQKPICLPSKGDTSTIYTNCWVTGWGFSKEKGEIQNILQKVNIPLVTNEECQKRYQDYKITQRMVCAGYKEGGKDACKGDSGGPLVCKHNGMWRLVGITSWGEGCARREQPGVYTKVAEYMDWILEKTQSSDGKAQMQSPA

As for `CC(C)(C)OC(=O)N[C@@H](Cc1ccccc1)C(=O)N1CCC[C@H]1C(=O)NC(c1ccc(C(=N)N)cc1)P(=O)(Oc1ccccc1)Oc1ccccc1` (some centres undefined), the K obs / 1 in test [1] came out at 52 M⁻¹ s⁻¹; in test [2], 160 M⁻¹ s⁻¹; in test [3], 12000 M⁻¹ s⁻¹; in [4], 2200 M⁻¹ s⁻¹; in [5], 11000 M⁻¹ s⁻¹.

As for `N=C(N)c1ccc(C(NC(=O)CNS(=O)(=O)c2ccc3ccccc3c2)P(=O)(Oc2ccccc2)Oc2ccccc2)cc1` (centres undefined), the K obs / 1 in test [6] stood at 25 M⁻¹ s⁻¹; in [2] it was 960 M⁻¹ s⁻¹; in [7], 170 M⁻¹ s⁻¹; in test [4], 470 M⁻¹ s⁻¹.

Regarding `CC(C)(C)OC(=O)N[C@@H](Cc1ccccc1)C(=O)N1CCC[C@H]1C(=O)N[C@@H](Cc1ccc(C(=N)N)cc1)P(=O)(Oc1ccccc1)Oc1ccccc1`, the K obs / 1 amounted to 130 M⁻¹ s⁻¹ in [4] and 0.7 M⁻¹ s⁻¹ in [5].

In the case of `N=C(N)c1ccc(C[C@H](NC(=O)[C@@H]2CCCN2C(=O)[C@@H](N)Cc2ccccc2)P(=O)(Oc2ccccc2)Oc2ccccc2)cc1`, the K obs / 1 in test [4] was found to be 50 M⁻¹ s⁻¹; in test [5] it was 54 M⁻¹ s⁻¹.

In the case of `N=C(N)c1ccc(C(NC(=O)[C@@H]2CCCN2C(=O)[C@@H](N)Cc2ccccc2)P(=O)(Oc2ccccc2)Oc2ccccc2)cc1` (some centres undefined), the K obs / 1 in test [1] turned out to be 2.8 M⁻¹ s⁻¹; in test [2] it was 250 M⁻¹ s⁻¹; in test [3], 730 M⁻¹ s⁻¹; in test [4], 110 M⁻¹ s⁻¹; in test [5], 700 M⁻¹ s⁻¹.

Take `N=C(N)c1ccc(C[C@H](N)P(=O)(Oc2ccccc2)Oc2ccccc2)cc1`: the K obs / 1 in test [4] turned out to be 32 M⁻¹ s⁻¹; in [5], 2.2 M⁻¹ s⁻¹.

As for `CCOP(=O)(OCC)[C@H](Cc1ccc(C(=N)N)cc1)NC(=O)[C@@H]1CCCN1C(=O)OCc1ccccc1`, the “K obs / 1” value in test [8] and in test [9] was “inactive” in each case.

Consider `N=C(N)c1ccc(C[C@H](NC(=O)OCc2ccccc2)P(=O)(Oc2ccccc2)Oc2ccccc2)cc1`, for which the K obs / 1 in test [4] is 24 M⁻¹ s⁻¹; in test [5], 0.2 M⁻¹ s⁻¹.

Consider `CC(=O)N[C@H](Cc1ccccc1)C(=O)N1CCC[C@H]1C(=O)N[C@@H](CCCN=C(N)N)P(=O)(Oc1ccccc1)Oc1ccccc1`, for which the K obs / 1 in test [5] was 1200 M⁻¹ s⁻¹.

As to `N=C(N)c1ccc(C(NC(=O)[C@@H]2CCCN2C(=O)OCc2ccccc2)P(=O)(Oc2ccccc2)Oc2ccccc2)cc1` (some centres undefined), the K obs / 1 in [1] came out at 2.6 M⁻¹ s⁻¹; in test [2] it was 60 M⁻¹ s⁻¹; in test [3], 70 M⁻¹ s⁻¹; in test [4] it was 100 M⁻¹ s⁻¹; in test [5] it was 20 M⁻¹ s⁻¹.

As to `N=C(N)c1ccc(C(NC(=O)OCc2ccccc2)P(=O)(Oc2ccccc2)Oc2ccccc2)cc1` (centres undefined), the K obs / 1 came out at 20 M⁻¹ s⁻¹ in test [1], 18000 M⁻¹ s⁻¹ in test [2], 170 M⁻¹ s⁻¹ in test [3] and 80 M⁻¹ s⁻¹ in [5].
